Experimental data as given in ChEMBL document CHEMBL1134485, “Diguanidino and "reversed" diamidino 2,5-diarylfurans as antimicrobial agents” (2001).
Values after ≈ are worked out from the molar mass of the structure shown.

Experiments:
[1] = test system: Nucleic Acid
[2] = test system: Nucleic Acid; remark: listed apart in the source
[3] = test system: Candida albicans; test: In vitro minimum inhibitory concentration against Candida albicans.; type: functional
[4] = test system: Candida albicans; test: In vitro minimum fungicidal concentration against Candida albicans.; type: functional
Method in brief: (§1)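 Yeast MFC: after broth macrodilution (RPMI 1640/MOPS pH 7.0, 0.5 × 10³ to 2.5 × 10³ CFU/mL, 35 °C, 48 h or 72 h for C. neoformans, drug 100 to 0.09 µg/mL), 100 µL from tubes with complete inhibition plated on Sabouraud agar; lowest concentration yielding three or fewer colonies recorded.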

[5] = test system: Aspergillus fumigatus; test: Minimum inhibitory concentration required to inhibit 100% inoculum of Aspergillus fumigatus 153.90; type: functional
[6] = test system: Candida albicans; test: Minimum inhibitory concentration required to inhibit 100% inoculum of Candida albicans 117.00; type: functional
[7] = test system: Aspergillus flavus; test: Minimum fungicidal concentration against Aspergillus flavus 194.99; type: functional
Method in brief: (§2)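 Mould MFC: 100 µL aliquots from macrodilution tubes (RPMI 1640/MOPS pH 7.0, 0.5 × 10³ to 2.5 × 10³ CFU/mL conidial inoculum, 30 °C, 48-72 h, drug 100 to 0.09 µg/mL) showing complete growth inhibition plated on Sabouraud agar; MFC taken as lowest drug concentration giving three or fewer colonies.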

[8] = test system: Candida albicans; test: Minimum fungicidal concentration against Candida albicans 117.00; type: functional
Method in brief: as §1

[9] = test system: Aspergillus fumigatus; test: Minimum fungicidal concentration against Aspergillus fumigatus 119.00; type: functional
Method in brief: as §2

[10] = test system: Rhizopus arrhizus; test: Minimum inhibitory concentration required to inhibit 100% inoculum of Rhizopus arrhizus 117.89; type: functional
[11] = test system: Candida albicans; test: Minimum fungicidal concentration against Candida albicans 126.97; type: functional
Method in brief: as §1

[12] = test system: Candida albicans; test: Minimum fungicidal concentration against Candida albicans 159.95; type: functional
Method in brief: as §1

[13] = test system: Aspergillus fumigatus; test: Minimum fungicidal concentration against Aspergillus fumigatus 153.90; type: functional
Method in brief: as §2

[14] = test system: Cryptococcus neoformans; test: Minimum fungicidal concentration against Cryptococcus neoformans H99; type: functional
Method in brief: as §1

[15] = test system: Fusarium solani; test: Minimum fungicidal concentration against Fusarium solani 152.89; type: functional
Method in brief: as §2

[16] = test system: Candida albicans; test: Minimum inhibitory concentration required to inhibit 80% inoculum of Candida albicans A39; type: functional
Method in brief: (§3)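 Broth macrodilution following NCCLS M27-T, drug dilutions 100 to 0.09 µg/mL, in RPMI 1640 with glutamine, no bicarbonate, buffered to pH 7.0 with 0.165 M MOPS. Inoculum grown at 35 °C, adjusted to 0.5 × 10³ to 2.5 × 10³ CFU/mL, incubated at 35 °C and read at 48 h. MIC80 is the lowest concentration giving […] visual turbidity relative to the growth-control tube.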

[17] = test system: Candida albicans; test: Minimum inhibitory concentration required to inhibit 100% inoculum of Candida albicans A39; type: functional
[18] = test system: Candida albicans; test: Minimum inhibitory concentration required to inhibit 100% inoculum of Candida albicans 149.97; type: functional
[19] = test system: Aspergillus flavus; test: Minimum inhibitory concentration required to inhibit 100% inoculum of Aspergillus flavus 194.99; type: functional
[20] = test system: Aspergillus flavus; test: Minimum fungicidal concentration against Aspergillus flavus 141.88; type: functional
Method in brief: as §2

[21] = test system: Candida albicans; test: Minimum inhibitory concentration required to inhibit 80% inoculum of Candida albicans 159.95; type: functional
Method in brief: as §3

[22] = test system: Aspergillus fumigatus; test: Minimum fungicidal concentration against Aspergillus fumigatus 165.86; type: functional
Method in brief: as §2

[23] = test system: Aspergillus fumigatus; test: Minimum inhibitory concentration required to inhibit 80% inoculum of Aspergillus fumigatus 168.95; type: functional
[24] = test system: Rhizopus arrhizus; test: Minimum fungicidal concentration against Rhizopus arrhizus 117.89; type: functional
Method in brief: as §2

[25] = test system: Aspergillus fumigatus; test: Minimum inhibitory concentration required to inhibit 100% inoculum of Aspergillus fumigatus 165.86; type: functional
[26] = test system: Aspergillus fumigatus; test: Antimicrobial activity against Aspergillus fumigatus (MIC); type: functional
[27] = test system: Mycobacterium tuberculosis; test: In vitro minimum inhibitory concentration required to inhibit Mycobacterium tuberculosis; type: functional
Method in brief: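 M. tuberculosis H37Rv grown in BACTEC 12B medium; fluorometric broth microdilution (Microplate Alamar Blue Assay). […] MIC = lowest concentration reducing relative fluorescence units by ≥90% relative to control culture. Testing done by TAACF.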

[28] = test system: Aspergillus flavus; test: Minimum inhibitory concentration required to inhibit 80% inoculum of Aspergillus flavus 141.88; type: functional
[29] = test system: Fusarium solani; test: Minimum inhibitory concentration required to inhibit 80% inoculum of Fusarium solani 152.89; type: functional
Method in brief: (§4)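 Mould broth macrodilution, drug dilutions 100 to 0.09 µg/mL, in RPMI 1640 buffered at pH 7.0 with 0.165 M MOPS. Isolates are grown on Sabouraud dextrose agar at 30 °C for 4-14 days. Conidia are harvested in 0.85% NaCl/0.05% Tween 80, counted by hemocytometer, and diluted to 0.5 × 10³ to 2.5 × 10³ CFU/mL. Cultures incubated at 30 °C for 48-72 h until the control grows. MIC80 read visually against the growth control.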

[30] = test system: Aspergillus flavus; test: Minimum inhibitory concentration required to inhibit 80% inoculum of Aspergillus flavus 107.96; type: functional
[31] = test system: Candida albicans; test: Minimum inhibitory concentration required to inhibit 80% inoculum of Candida albicans 116.98; type: functional
Method in brief: as §3

[32] = test system: Aspergillus flavus; test: Minimum inhibitory concentration required to inhibit 80% inoculum of Aspergillus flavus 194.99; type: functional
[33] = test system: Aspergillus flavus; test: Minimum inhibitory concentration required to inhibit 100% inoculum of Aspergillus flavus 107.96; type: functional
[34] = test system: Fusarium solani; test: Minimum inhibitory concentration required to inhibit 100% inoculum of Fusarium solani 152.89; type: functional
[35] = test system: Candida albicans; test: Minimum inhibitory concentration required to inhibit 100% inoculum of Candida albicans 126.97; type: functional
[36] = test system: Candida albicans; test: Minimum fungicidal concentration against Candida albicans 116.98; type: functional
Method in brief: as §1

[37] = test system: Aspergillus fumigatus; test: Minimum fungicidal concentration against Aspergillus fumigatus 168.95; type: functional
Method in brief: as §2

[38] = test system: Candida albicans; test: Minimum inhibitory concentration required to inhibit 100% inoculum of Candida albicans 159.95; type: functional
[39] = test system: Candida albicans; test: Minimum inhibitory concentration required to inhibit 80% inoculum of Candida albicans 117.00; type: functional
Method in brief: as §3

[40] = test system: Aspergillus fumigatus; test: Minimum inhibitory concentration required to inhibit 100% inoculum of Aspergillus fumigatus 182.99; type: functional
[41] = test system: Aspergillus fumigatus; test: Minimum inhibitory concentration required to inhibit 80% inoculum of Aspergillus fumigatus 119.00; type: functional
[42] = test system: Candida albicans; test: Minimum fungicidal concentration against Candida albicans 156.97; type: functional
Method in brief: as §1

[43] = test system: Candida albicans; test: Minimum inhibitory concentration required to inhibit 80% inoculum of Candida albicans 149.97; type: functional
Method in brief: as §3

[44] = test system: Aspergillus fumigatus; test: Minimum inhibitory concentration required to inhibit 100% inoculum of Aspergillus fumigatus 168.95; type: functional
[45] = test system: Aspergillus fumigatus; test: Minimum inhibitory concentration required to inhibit 100% inoculum of Aspergillus fumigatus 119.00; type: functional
[46] = test system: Aspergillus fumigatus; test: Minimum inhibitory concentration required to inhibit 80% inoculum of Aspergillus fumigatus 165.86; type: functional
[47] = test system: Candida albicans; test: Minimum inhibitory concentration required to inhibit 100% inoculum of Candida albicans 156.97; type: functional
[48] = test system: Rhizopus arrhizus; test: Minimum inhibitory concentration required to inhibit 80% inoculum of Rhizopus arrhizus 117.89; type: functional
Method in brief: as §4

[49] = test system: Candida albicans; test: Minimum inhibitory concentration required to inhibit 80% inoculum of Candida albicans 156.97; type: functional
Method in brief: as §3

[50] = test system: Cryptococcus neoformans; test: Minimum inhibitory concentration required to inhibit 80% inoculum of Cryptococcus neoformans H99; type: functional
Method in brief: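 Broth macrodilution following NCCLS M27-T, drug dilutions 100 to 0.09 µg/mL, in RPMI 1640 with glutamine, no bicarbonate, MOPS 0.165 M, pH 7.0. Inoculum grown at 35 °C, 0.5 × 10³ to 2.5 × 10³ CFU/mL, incubated at 35 °C and interpreted at […]. MIC80 is the lowest concentration with turbidity […] of the growth control.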

[51] = test system: Aspergillus flavus; test: Minimum fungicidal concentration against Aspergillus flavus 107.96; type: functional
Method in brief: as §2

[52] = test system: Aspergillus fumigatus; test: Minimum inhibitory concentration required to inhibit 80% inoculum of Aspergillus fumigatus 182.99; type: functional
[53] = test system: Aspergillus fumigatus; test: Minimum inhibitory concentration required to inhibit 80% inoculum of Aspergillus fumigatus 153.90; type: functional
[54] = test system: Aspergillus fumigatus; test: In vitro minimum fungicidal concentration required to inhibit Aspergillus fumigatus(MFC); type: functional
Method in brief: as §2

[55] = test system: Aspergillus flavus; test: Minimum inhibitory concentration required to inhibit 100% inoculum of Aspergillus flavus 141.88; type: functional
[56] = test system: Cryptococcus neoformans; test: Minimum inhibitory concentration required to inhibit 100% inoculum of Cryptococcus neoformans H99; type: functional
[57] = test system: Aspergillus fumigatus; test: Minimum fungicidal concentration against Aspergillus fumigatus 182.99; type: functional
Method in brief: as §2

[58] = test system: Candida albicans; test: Minimum fungicidal concentration against Candida albicans 149.97; type: functional
Method in brief: as §1

[59] = test system: Candida albicans; test: Minimum inhibitory concentration required to inhibit 80% inoculum of Candida albicans 126.97; type: functional
Method in brief: as §3

[60] = test system: Candida albicans; test: Minimum inhibitory concentration required to inhibit 100% inoculum of Candida albicans 116.98; type: functional
[61] = test system: Candida albicans; test: Minimum fungicidal concentration against Candida albicans A39; type: functional
Method in brief: as §1

N=C(N)c1ccc(-c2ccc(-c3ccc(C(=N)N)cc3)o2)cc1 [FURAMIDINE]
ΔTm [1]: 25
ΔTm [2]: 11.7
MIC [3]: 6.25 µg/mL (≈ 20.5 µM)
MFC [4]: 25 µg/mL (≈ 82.1 µM)

Cc1ccc(C(=N)Nc2ccc(-c3ccc(-c4ccc(NC(=N)c5ccc(C)cn5)cc4C)o3)c(C)c2)nc1
MIC [5]: 50 µg/mL (≈ 97.2 µM)
MIC [6]: 3.12 µg/mL (≈ 6.06 µM)
MFC [7]: > 100 µg/mL
MFC [8]: 25 µg/mL (≈ 48.6 µM)
MFC [9]: > 100 µg/mL
MIC [10]: 1.56 µg/mL (≈ 3.03 µM)
MFC [11]: 3.12 µg/mL (≈ 6.06 µM)
MFC [12]: 3.12 µg/mL (≈ 6.06 µM)
MFC [13]: > 100 µg/mL
MFC [14]: > 100 µg/mL
MFC [15]: 50 µg/mL (≈ 97.2 µM)
MIC [16]: 1.56 µg/mL (≈ 3.03 µM)
MIC [17]: 1.56 µg/mL (≈ 3.03 µM)
MIC [18]: 1.56 µg/mL (≈ 3.03 µM)
MIC [19]: 6.25 µg/mL (≈ 12.1 µM)
MFC [20]: > 100 µg/mL
MIC [21]: 0.79 µg/mL (≈ 1.54 µM)
ΔTm [1]: 24.3
MFC [22]: > 100 µg/mL
MIC [23]: 10 µg/mL (≈ 19.4 µM)
MFC [24]: 1.56 µg/mL (≈ 3.03 µM)
MIC [25]: 50 µg/mL (≈ 97.2 µM)
MIC [26]: 10 µg/mL (≈ 19.4 µM)
MIC [27]: 2 µg/mL (≈ 3.89 µM)
MIC [28]: 3.12 µg/mL (≈ 6.06 µM)
MIC [29]: 3.12 µg/mL (≈ 6.06 µM)
MIC [30]: 3.12 µg/mL (≈ 6.06 µM)
MIC [31]: 1.56 µg/mL (≈ 3.03 µM)
MIC [32]: 3.12 µg/mL (≈ 6.06 µM)
MIC [33]: 50 µg/mL (≈ 97.2 µM)
MIC [34]: 50 µg/mL (≈ 97.2 µM)
MIC [35]: 3.12 µg/mL (≈ 6.06 µM)
MFC [36]: > 100 µg/mL
MFC [37]: > 100 µg/mL
MIC [38]: 1.58 µg/mL (≈ 3.07 µM)
MIC [39]: 0.78 µg/mL (≈ 1.52 µM)
MIC [40]: 50 µg/mL (≈ 97.2 µM)
MIC [41]: 3.12 µg/mL (≈ 6.06 µM)
MFC [42]: > 100 µg/mL
MIC [43]: 0.78 µg/mL (≈ 1.52 µM)
MIC [44]: 50 µg/mL (≈ 97.2 µM)
MIC [45]: 50 µg/mL (≈ 97.2 µM)
MIC [46]: 50 µg/mL (≈ 97.2 µM)
MIC [47]: 3.15 µg/mL (≈ 6.12 µM)
MIC [48]: 0.78 µg/mL (≈ 1.52 µM)
ΔTm [2]: 10.8
MIC [49]: 1.56 µg/mL (≈ 3.03 µM)
MIC [50]: 1.56 µg/mL (≈ 3.03 µM)
MFC [51]: > 100 µg/mL
MIC [52]: 3.12 µg/mL (≈ 6.06 µM)
MIC [3]: ≤ 1 µg/mL
MIC [53]: 3.12 µg/mL (≈ 6.06 µM)
MFC [54]: > 100 µg/mL
MIC [55]: 50 µg/mL (≈ 97.2 µM)
MIC [56]: 1.56 µg/mL (≈ 3.03 µM)
MFC [57]: > 100 µg/mL
MFC [58]: 6.25 µg/mL (≈ 12.1 µM)
MFC [4]: 10 µg/mL (≈ 19.4 µM)
MIC [59]: 1.56 µg/mL (≈ 3.03 µM)
MIC [60]: 1.56 µg/mL (≈ 3.03 µM)
MFC [61]: 25 µg/mL (≈ 48.6 µM)
